Assay results as given in PMC5002266 (Nuclear medicine and biology, 2016).

Key:
[1] = Biodistribution of 99mTc radiotracer in tumor-bearing mice; format: in vivo, BALB/c nude mice; details: female, BALB/c nude, mouse, iv, 0.1 MBq, total radioactivity
Procedure, shortened: (§1)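 Female BALB/c nude mice (4–5 weeks, 16–20 g) carried U87MG cells (5 × 10^6, s.c. shoulder flank) and were used at a tumor volume of ~400 mm3 (~10 days). Each received ~0.1 MBq of 99mTc tracer (~2 ng HYNIC conjugate) in saline by tail vein. Five animals were killed per time point (5, 30, 60, 120 min p.i.). Organs were weighed and γ-counted as %ID/g, and tumor-to-background ratios were reported as mean ± SD.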

[2] = feces at 2 h p.i.; ref [14]; cited from earlier work
[3] = system: BALB/c nude mice bearing U87MG human glioma xenografts; assay: Biodistribution of 99mTc radiotracer in tumor-bearing mice; format: in vivo; details: BALB/c nude mice with U87MG xenografts, mean ± SD, n = 5
Procedure, shortened: as §1

Metabolism = format: in vivo; details: athymic nude mice (n = 3); ~10 MBq tail vein; feces at 2 h p.i.; radio-HPLC
Procedure, shortened: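 Athymic nude mice (n = 3) received ~10 MBq tracer i.v. Feces collected at 120 min p.i. were counted, suspended in 20% aqueous acetonitrile, vortexed ~5 min and centrifuged at 8,000 rpm. The supernatant was counted, filtered at 0.20 µm and run on radio-HPLC (C8, 1 mL/min; 25 mM NH4OAc pH 6.8/acetonitrile, isocratic 5 min then gradient to 60% acetonitrile at 20 min).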

integrin αvβ3 = assay: Monitoring αvβ3 expression by SPECT/CT in three tumor models; format: in vivo, athymic nu/nu mice; details: SPECT/CT of tumor-bearing athymic nude mice, ~50 MBq
Procedure, shortened: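 Female athymic nu/nu mice (4–5 weeks) received 5 × 10^6 cells in 0.1 mL saline: U87MG and PC-3 into shoulder flanks, MDA-MB-435 into breast fat pads. At tumor sizes of 0.1–0.5 g, they were given tracer i.v. and imaged on a multi-pinhole (1.0 mm) SPECT/CT at 60 min p.i. under ~3.0% isoflurane. Tumor ROIs came from CT, and activity was converted via a γ-counter-calibrated standard curve to %ID/g, assuming ~1 g/cm3.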

N=C(N)NCCC[C@@H]1NC(=O)[C@H](CCCCNC(=O)CCOCCOCCOCCOCCNC(=O)CC[C@H](NC(=O)CCOCCOCCOCCOCCNC(=O)c2ccc(NN)nc2)C(=O)NCCOCCOCCOCCOCCC(=O)NCCCC[C@@H]2NC(=O)[C@@H](Cc3ccccc3)NC(=O)[C@H](CC(=O)O)NC(=O)CNC(=O)[C@H](CCCNC(=N)N)NC2=O)NC(=O)[C@@H](Cc2ccccc2)NC(=O)[C@H](CC(=O)O)NC(=O)CNC1=O [^99mTc-3P-RGD2, [^99mTc(HYNIC-3P-RGD2)(tricine)(TPPTS)], metal not drawn]
tissue uptake at 2 h ([1]; blood): 0.32 ± 0.06 %ID/g
tissue uptake at 0.5 h ([1]; brain): 0.41 ± 0.17 %ID/g
tissue uptake at 1 h ([1]; brain): 0.41 ± 0.05 %ID/g
tissue uptake at 2 h ([1]; brain): 0.23 ± 0.09 %ID/g
tissue uptake at 1 h ([1]; eyes): 2.57 ± 0.59 %ID/g
tissue uptake at 2 h ([1]; eyes): 2.12 ± 0.86 %ID/g
tissue uptake at 0.5 h ([1]; heart): 3.48 ± 0.45 %ID/g
tissue uptake at 1 h ([1]; heart): 3.13 ± 0.44 %ID/g
tissue uptake at 2 h ([1]; heart): 2.07 ± 0.75 %ID/g
tissue uptake at 0.5 h ([1]; intestine): 4.24 ± 1.54 %ID/g
tissue uptake at 1 h ([1]; intestine): 5.45 ± 1.47 %ID/g
tissue uptake at 2 h ([1]; intestine): 3.37 ± 1.32 %ID/g
tissue uptake at 0.5 h ([1]; kidneys): 32.9 ± 2.94 %ID/g
tissue uptake at 1 h ([1]; kidneys): 24.6 ± 3.59 %ID/g
tissue uptake at 2 h ([1]; kidneys): 19.1 ± 2.6 %ID/g
tissue uptake at 0.5 h ([1]; liver): 5.82 ± 0.79 %ID/g
tissue uptake at 1 h ([1]; liver): 4.83 ± 0.6 %ID/g
tissue uptake at 2 h ([1]; liver): 4.52 ± 0.76 %ID/g
tissue uptake at 0.5 h ([1]; lungs): 4.24 ± 0.87 %ID/g
tissue uptake at 1 h ([1]; lungs): 3.5 ± 1.01 %ID/g
tissue uptake at 2 h ([1]; lungs): 2.39 ± 0.71 %ID/g
tissue uptake at 0.5 h ([1]; muscle): 2.25 ± 0.48 %ID/g
tissue uptake at 1 h ([1]; muscle): 1.5 ± 0.49 %ID/g
tissue uptake at 2 h ([1]; muscle): 1.23 ± 0.21 %ID/g
tissue uptake at 0.5 h ([1]; spleen): 5.03 ± 0.45 %ID/g
tissue uptake at 1 h ([1]; spleen): 4.02 ± 0.7 %ID/g
tissue uptake at 2 h ([1]; spleen): 3.8 ± 0.5 %ID/g
tissue to tissue ratio at 0.5 h ([1]; tumor / blood): 4.33 ± 0.12
tissue to tissue ratio at 1 h ([1]; tumor / blood): 5.86 ± 2.21
tissue to tissue ratio at 2 h ([1]; tumor / blood): 12 ± 3.62
tissue to tissue ratio at 0.5 h ([1]; tumor / liver): 1.16 ± 0.54
tissue to tissue ratio at 1 h ([1]; tumor / liver): 1.1 ± 0.54
tissue to tissue ratio at 2 h ([1]; tumor / liver): 0.84 ± 0.1
tissue to tissue ratio at 0.5 h ([1]; tumor / lung): 1.52 ± 0.74
tissue to tissue ratio at 1 h ([1]; tumor / lung): 1.33 ± 0.52
tissue to tissue ratio at 2 h ([1]; tumor / lung): 1.74 ± 0.63
tissue to tissue ratio at 0.5 h ([1]; tumor / muscle): 1.85 ± 1.38
tissue to tissue ratio at 1 h ([1]; tumor / muscle): 2.25 ± 1.56
tissue to tissue ratio at 2 h ([1]; tumor / muscle): 3.09 ± 0.4
tissue uptake at 0.5 h ([1]; tumor): 6.77 ± 1.3 %ID/g
tissue uptake at 1 h ([1]; tumor): 4.62 ± 0.57 %ID/g
tissue uptake at 2 h ([1]; tumor): 3.93 ± 0.63 %ID/g
tissue uptake at 0.5 h ([1]; whole blood): 1.54 ± 0.14 %ID/g
tissue uptake at 1 h ([1]; whole blood): 0.87 ± 0.1 %ID/g
Radiotracer remaining intact in the feces samples [2]: 70%

[^99mTc(HYNIC-4P-RGD3)(tricine)(TPPTS)] (head to tail) [^99mTc-4P-RGD3]
Tumor/Blood ratio ([3]; 5 min p.i.): 1.23 ± 0.34
Tumor/Liver ratio ([3]; 5 min p.i.): 0.55 ± 0.16
Tumor/Lung ratio ([3]; 5 min p.i.): 0.69 ± 0.15
Tumor/Muscle ratio ([3]; 5 min p.i.): 1.80 ± 0.48
Tumor/Blood ratio ([3]; 30 min p.i.): 3.69 ± 0.48
Tumor/Liver ratio ([3]; 30 min p.i.): 0.79 ± 0.11
Tumor/Lung ratio ([3]; 30 min p.i.): 1.07 ± 0.13
Tumor/Muscle ratio ([3]; 30 min p.i.): 2.29 ± 0.34
Tumor/Blood ratio ([3]; 60 min p.i.): 6.21 ± 2.34
Tumor/Liver ratio ([3]; 60 min p.i.): 0.87 ± 0.25
Tumor/Lung ratio ([3]; 60 min p.i.): 1.08 ± 0.25
Tumor/Muscle ratio ([3]; 60 min p.i.): 1.78 ± 0.69
Tumor/Blood ratio ([3]; 120 min p.i.): 8.21 ± 1.71
Tumor/Liver ratio ([3]; 120 min p.i.): 0.70 ± 0.19
Tumor/Lung ratio ([3]; 120 min p.i.): 1.45 ± 0.22
Tumor/Muscle ratio ([3]; 120 min p.i.): 2.79 ± 0.55
Radiotracer remaining intact in the feces sample (Metabolism): More than 95%
Ranking order of tumor uptake values among tumor models (integrin αvβ3): U87MG > MDA-MB-435 >> PC-3
